From PubChem
NR2E3 ag-1: activates human photoreceptor nuclear receptor NR2E3. GST-NR2E3/biotin-RetCOR TR-FRET, 1536-well. inhibition of corepressor binding, % at 4.78 µM. actives 0.12% (n = 320,000). AID 2300;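 active means percent inhibition above the cutoff of mean plus 3 SD of all tested compounds, set per screening campaign, cut at about 20% in these data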;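 further: 0% = DMSO wells and 100% = biotin wells as full block of FRET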
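Assay system: NR2E3–RetCOR corepressor complex. Quantity: 1.35 nM GST-NR2E3. Buffer or medium: pH 7.5 Tris-based buffer. Reagent: biotinylated RetCOR corepressor at 7 nM final. Schedule: 5 h at 4 °C. Detection: TR-FRET, emission read at 617 and 671 nm. Replicates: one well per compound, singlicate testing.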
GASC-1 inh: blocks human GASC-1 demethylase activity. actives 0.069% (n = 330,000). Q9H3R0. GST-JMJD2C(1-420) H3K9me3 demethylation, DELFIA europium. AID 2099. inhibition, % at 2.35 µM;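 active means more than half of a compound's replicate wells show inhibition beyond 50%, single wells judged on their own value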;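 further: signal counts dimethyl H3K9 product captured on neutravidin plate; 0% = median of DMSO wells and 100% = 0.3 times that DMSO median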
Target sequence (Q9H3R0 1-420 limits assumed): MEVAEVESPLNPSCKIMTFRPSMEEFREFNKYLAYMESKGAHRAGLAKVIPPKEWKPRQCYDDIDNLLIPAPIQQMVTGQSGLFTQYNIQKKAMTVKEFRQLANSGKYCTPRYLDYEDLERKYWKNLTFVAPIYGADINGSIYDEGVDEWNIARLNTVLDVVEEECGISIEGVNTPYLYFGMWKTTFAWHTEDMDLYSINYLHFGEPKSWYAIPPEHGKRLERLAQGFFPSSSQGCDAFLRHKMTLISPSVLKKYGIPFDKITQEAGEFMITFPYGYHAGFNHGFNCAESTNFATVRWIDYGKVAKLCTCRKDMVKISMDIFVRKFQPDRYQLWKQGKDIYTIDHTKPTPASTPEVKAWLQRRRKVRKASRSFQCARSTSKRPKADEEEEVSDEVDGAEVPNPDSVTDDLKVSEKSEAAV
ADAM17 inh: inhibits human ADAM17 | P78536 | recombinant ADAM17, EDANS/DABCYL FRET peptide cleavage | inhibition, % at 6.95 µM | actives 0.83% (n = 370,000) | AID 720648;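 active means inhibition above the mean of compounds lying between control limits plus 3 SD, set per campaign, cut at about 8.5% in these data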;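 further: 0% = DMSO-only wells as the low control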
NR2E3 ag-2: activates human NR2E3 receptor; Q9Y5X4; CHO-S Gal4-NCOR/VP16-NR2E3 two-hybrid, luciferase; inhibition of corepressor binding, % at 3.98 µM; actives 0.35% (n = 360,000);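 active means inhibition above the mean of all tested compounds plus 3 SD, cut at about 70% in these data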;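 further: 0% = DMSO with NR2E3 transfected cells and 100% = cells lacking NR2E3 construct; higher means lower luciferase signal from less NR2E3 corepressor binding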
ADAM10 inh: ADAM10 inhibition, QFRET primary screen; inhibition, % at 7 µM; actives 0.62% (n = 370,000); AID 720582; O14672; recombinant ADAM10, EDANS/DABCYL FRET peptide cleavage, 3 h;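 active means inhibition above a per-campaign cutoff equal to the mean of compounds falling between control-based bounds plus 3 SD, cut at about 20% in these data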;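 further: 0% = DMSO wells while the 100% control is not disclosed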
KLK7 zymogen act: proKLK7 (human) activation, primary screen; activation, % at 7 µM; actives 0.9% (n = 370,000); purified proKLK7, EDANS-DABCYL substrate fluorescence; 100% is mature enzyme control, 0% vehicle;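 active means activation above the mean of all tested compounds plus 3 SD, computed per campaign excluding outliers beyond control limits, cut at about 13% in these data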
ADAM10 ctr: counter-screen for ADAM17 exosite inhibitors: inhibitors of human ADAM10. recombinant ADAM10, EDANS/DABCYL FRET peptide cleavage, 3 h. inhibition, % at 6.95 µM. AID 743256. shares compounds with ADAM17 inh. actives 47% (n = 2,900);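 active means mean inhibition over the triplicate runs exceeds the activity threshold set in the earlier primary screen, cut at about 20% in these data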;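 further: 0% = DMSO wells and 100% = marimastat wells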
ADAM17 confirm: confirmation of inhibitors of human ADAM17. shares compounds with ADAM17 inh. recombinant ADAM17, EDANS/DABCYL QFRET peptide cleavage. inhibition, % at 6.95 µM. actives 65% (n = 2,900). AID 743257;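 active means mean inhibition across replicates above the hit cutoff set in the primary screen, cut at about 8.5% in these data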;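 further: 0% = DMSO wells and 100% = marimastat wells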
An asterisk follows results filed as active; i = inactive; x = not tested or not shown. Compounds with a hit are over-represented: about 2.5% of the library has one in this group of screens.

SMILES	NR2E3 ag-1	GASC-1 inh	ADAM17 inh	NR2E3 ag-2	ADAM10 inh	KLK7 zymogen act	ADAM10 ctr	ADAM17 confirm
CN(C)C=Nc1ncc2c3ccccc3n(CCN(C)C)c2c1C#N	3	13	-46	-15	-147	5	x	x
Cc1cccnc1NC(=O)c1ccc(Br)o1	1	30	8.6*	19	-2	0	-4	0
Cc1ccc(S(=O)(=O)N2[C@@H](c3ccc(F)cc3)C(C(=O)O)=CC[C@H]2c2ccc(Cl)cc2)cc1	5	-1	-3	-21	-3	0	x	x
Cc1ccc(C2=NN(S(=O)(=O)c3ccccc3)C(c3ccccc3O)C2)cc1 (stereo not drawn)	x	-1	8.9*	-55	19	0	42*	23*
O=C(c1ccccc1)N1N=C(c2ccccc2)CC1c1ccccc1O (stereo not drawn)	2	9	11*	-80	15	0	15	10*
CCN(CC(=O)Nc1c(F)cccc1F)C(=O)CCc1nc2cc(S(=O)(=O)N3CCOCC3)ccc2n1C	-4	-2	-7	-1	0	0	x	x
O=C(Nc1cccc(OC(=O)c2ccc(Br)o2)c1)c1ccccc1	-4	-3	3	-30	5	0	x	x
CCC(=O)N1CCc2cc(Br)cc(S(=O)(=O)N(C)c3ccc(OC)cc3OC)c21	-1	-1	10*	-4	16	0	7	0
N#Cc1c(-c2ccccc2)c(-c2ccccc2)nn(CC(=O)NNC(=O)Nc2ccc(Cl)cc2)c1=O	3	-2	14*	-7	15	1	23*	19*
Cc1cccn2c(=O)c3cc(C(=O)NCCc4ccccc4)c(=N)n(Cc4ccco4)c3nc12	7	34	-218	-13	i	-8	x	x
N#CC(c1ccc(Cl)cc1)c1nc2ccccc2nc1C(F)(F)F (stereo not drawn)	-1	-1	4	-11	8	0	x	x
Cc1cccc(-c2cccc3c4c([nH]c23)[C@@H]2C[C@H](N(C)C(=S)NCCc3ccccc3)[C@H]([C@H](C)O)CN2CC4)c1	x	x	-10	x	-35	0	x	x
Cc1cc(Cl)n2c(nc3ccccc32)c1C#N	x	-16	-198	-31	i	2	x	x
C=CCN1[C@H](Cc2ccccc2)COc2cccc(N3CCSCC3)c2S1(=O)=O	x	x	0	x	9	0	x	x
CCCCCCN1C[C@H](O)[C@@H](n2cc(-c3ccc(F)cc3)nn2)C[C@@H]1c1ccc(C)cc1	x	x	0	1	-3	0	x	x
COc1cc(OC)cc(C(=O)NNC(=O)CNC(=O)c2cccs2)c1	2	2	9.2*	-14	6	-1	3	4
COc1ccc(C(C)(O)c2nc(-c3ccc4ccccc4c3)cs2)cc1 (stereo not drawn)	x	x	8.8*	-28	15	1	7	6
COC(=O)C1(C)CCc2cc(OC)ccc2C1=O (stereo not drawn)	0	8	-5	-16	-5	0	x	x
COc1ccc(OC)c(NC(=O)c2cc(-c3ccc(F)cc3OC(C)C)n[nH]2)c1	x	x	8.8*	-30	17	0	11	9.3*
COc1cc(NC(=O)CCl)ccc(=O)c1	x	x	-3	4	-2	0	x	x
Cc1ccccc1NC(=O)c1[nH]cnc1C(=O)NN	1	-5	13*	-18	7	-1	-2	0
